Test results reported in ChEMBL document CHEMBL1156237, “Antiviral activity of benzimidazole derivatives. II. Antiviral activity of 2-phenylbenzimidazole derivatives” (Bioorg Med Chem, 2010).
Active and inactive are the calls of the source.

Columns and labels:
[1] = Cytotoxicity against MDBK cells after 48 to 96 hrs by MTT assay; type: cell-based, Bos taurus; details: cattle, MDBK cells
Summary of the method: (§1)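 Cell seeding: MDBK at 6 × 10^5 cells/mL in MEM-E with 10% horse serum and 1 mM Na pyruvate; BHK at 1 × 10^6 cells/mL in MEM-E with 10% FBS. Serial compound dilutions, 37 °C, 5% CO2. Viability of mock-infected cells by MTT after 48–96 h; CC50 is the concentration reducing viability by 50%.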

[2] = tested on: Vesicular stomatitis virus; assay: Antiviral activity against VSV Indiana lab infected in african green monkey Vero cells after 2 days by plaque reduction assay; type: functional, organism-based
Poliovirus 1 = assay: Antiviral activity against Polio virus type1 Sabin strain Chat infected in african green monkey Vero cells after 2 days by plaque reduction assay; type: functional, organism-based, Human poliovirus 1 strain Sabin; details: Enterovirus C, 48 h
[3] = Cytotoxicity against BHK cells after 48 to 96 hrs by MTT assay; type: cell-based, Mesocricetus auratus; details: hamster; summary of the method: as §1
Vaccinia virus = assay: Antiviral activity against Vaccinia virus Elstree-Lister infected in african green monkey Vero cells after 3 days by plaque reduction assay; type: functional, organism-based; details: Orthopoxvirus vaccinia; for EC50: 72 h
[4] = tested on: Bovine viral diarrhea virus 1; assay: Antiviral activity against Bovine viral diarrhea virus NADL infected in MDBK cells assessed as protection from virus-induced cytopathogenicity after 3 to 4 days by MTT method; type: functional, organism-based, Bovine viral diarrhea virus 1-NADL; details: Bovine viral diarrhea virus isolates and strains, MDBK
Summary of the method: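 Cytopathogenicity protection assay. MDBK cells at 3 × 10^4/well, grown overnight to confluence. Infected with BVDV NADL at m.o.i. 0.01 in MEM-E with 0.5% inactivated FBS, 1 mM Na pyruvate and 1% kanamycin. Serial compound dilutions added after 1 h. After 3–4 days at 37 °C, viability read by MTT; EC50 is the concentration giving 50% protection.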

Human alphaherpesvirus 1 = assay: Antiviral activity against HSV1 KOS infected in african green monkey Vero cells after 3 days by plaque reduction assay; type: functional, organism-based; details: Human alphaherpesvirus 1, KOS, 72 h
Summary of the method: (§2)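 Plaque reduction assay. Vero 76 cells at 2 × 10^5/well, grown overnight to confluence in D-MEM with 10% FBS. Infected 2 h with 50–100 PFU/well, unadsorbed virus removed. Overlay of D-MEM with 1% inactivated FBS and 0.75% methylcellulose, with or without serial compound dilutions. Incubated at 37 °C for 3 days (HSV-1 KOS, CVB-2 Ohio-1) or 5 days (RSV A2). Fixed and stained with crystal violet in 50% ethanol; plaques counted; EC50 by linear regression.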

[5] = tested on: Human immunodeficiency virus 1; assay: Antiviral activity against HIV1 3B infected in human MT4 cells assessed as protection from virus-induced cytopathogenicity after 4 days by MTT method; type: functional, organism-based
Summary of the method: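 MT-4 cells, 1 × 10^4/well in RPMI with or without serial compound dilutions, infected with HIV-1 IIIB, 100 CCID50 (m.o.i. 0.01). Protection from virus-induced cytopathogenicity read by MTT.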

[6] = tested on: Mammalian orthoreovirus 1; assay: Antiviral activity against Reovirus 1 3651 infected in BHK21 cells assessed as protection from virus-induced cytopathogenicity after 3 to 4 days by MTT method; type: functional, organism-based; details: for Activity: BHK-21
Coxsackievirus B2 = assay: Antiviral activity against Human coxsackievirus B2 Ohio-1 infected in african green monkey Vero cells after 3 days by plaque reduction assay; type: functional, organism-based, Coxsackievirus B2 (strain Ohio-1); details: Enterovirus B, Vero, 72 h; summary of the method: as §2
[7] = tested on: Respiratory syncytial virus; assay: Antiviral activity against RSV A2 infected in african green monkey Vero cells after 5 days by plaque reduction assay; type: functional, organism-based; details: for EC50: human respiratory syncytial virus, A2, Vero, 120 h; summary of the method: as §2
[8] = Cytotoxicity against african green monkey Vero cells; type: cell-based; details: chlorocebus sabaeus
Summary of the method: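 Vero 76 monolayers exposed to serial compound dilutions, run in parallel on the same 24-well plates as the plaque-reduction assays. CC50 is the concentration reducing viability of mock-infected cells by 50%.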

Yellow fever virus = assay: Antiviral activity against Yellow fever virus 17D infected in BHK cells assessed as protection from virus-induced cytopathogenicity after 3 to 4 days by MTT method; type: functional, organism-based
[9] = Cytotoxicity against human MT4 cells after 96 hrs by MTT assay; type: cell-based; details: MT4 cells
Summary of the method: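 Exponentially growing MT-4 cells at 1 × 10^5 cells/mL in RPMI-1640 with 10% FCS, exposed to serial compound dilutions at 37 °C, 5% CO2. Viability by MTT after 96 h; CC50 is the concentration reducing viability of mock-infected cells by 50%.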

Row | SMILES | CC50 [1] | Activity [2] | EC50 (Poliovirus 1) | CC50 [3] | Activity (Vaccinia virus) | EC50 [4] | EC50 (Human alphaherpesvirus 1) | Activity [5] | Activity [6] | EC50 (Coxsackievirus B2) | Activity [7] | CC50 [8] | EC50 (Yellow fever virus) | CC50 at 96 h [9] | EC50 ([6]; Mammalian orthoreovirus 1, 3651, BHK-21) | EC50 (Vaccinia virus) | EC50 [7]
1 | Cn1c(-c2ccc(NC(=O)CN3CCOCC3)cc2)nc2cc(C(F)(F)F)ccc21 | > 100 µM | inactive | > 100 µM | > 100 µM | inactive | > 100 µM | > 100 µM | inactive | inactive | > 100 µM | inactive | > 100 µM | > 100 µM | ≥ 100 µM |  |  | 
2 | Nc1ccc(-c2nc3cc(C(F)(F)F)ccc3n2C2CCCCC2)cc1 | > 100 µM | inactive | > 100 µM | > 100 µM | inactive | > 100 µM | > 100 µM | inactive | inactive | > 100 µM | inactive | > 100 µM | > 100 µM | 44 µM |  |  | 
3 | Nc1ccc(-c2nc3ccccc3[nH]2)cc1 | > 100 µM | inactive | > 100 µM | > 100 µM |  | 16 µM | > 100 µM | inactive |  | 19 µM |  | > 100 µM | > 100 µM | 81 µM | 85 µM |  | 
4 | COc1ccc(-c2nc3cc(Cl)c(Cl)cc3[nH]2)cc1 | 2.5 µM | inactive | > 30 µM | 18 µM |  | > 2.5 µM | 20 µM | inactive |  | 10 µM |  | 30 µM | > 18 µM | 1 µM |  | > 30 µM | > 30 µM
5 | COc1ccc(-c2nc3cc([N+](=O)[O-])ccc3[nH]2)c(OC)c1 | > 100 µM | inactive | > 100 µM | > 100 µM |  | 45 µM | > 100 µM | inactive |  | > 100 µM |  | > 100 µM | > 100 µM | > 100 µM |  | > 100 µM | > 100 µM
6 | O=[N+]([O-])c1ccc(-c2nc3ccccc3[nH]2)c([N+](=O)[O-])c1 | 20 µM | inactive | > 100 µM | > 100 µM |  | > 20 µM | 25 µM | inactive |  | 40 µM |  | > 100 µM | > 100 µM | 7 µM |  | > 100 µM | > 100 µM
7 | COc1ccc(-c2nc3cc(C(F)(F)F)ccc3[nH]2)c(N)c1 | 4 µM | inactive | 18 µM | ≥ 100 µM |  | > 4 µM | > 50 µM | inactive |  | 6 µM |  | 50 µM | 20 µM | 5 µM |  | > 50 µM | > 50 µM
8 | COc1ccc(-c2nc3cc(C(F)(F)F)ccc3[nH]2)cc1 | > 100 µM | inactive | > 15 µM | > 100 µM |  | 1 µM | > 15 µM | inactive |  | 7 µM |  | 15 µM | > 100 µM | 2 µM |  | > 15 µM | > 15 µM
9 | O=[N+]([O-])c1ccc(-c2nc3cc(C(F)(F)F)ccc3n2C2CCCCC2)cc1 | 68 µM | inactive | > 100 µM | > 100 µM |  | 60 µM | > 100 µM | inactive |  | 45 µM |  | > 100 µM | > 100 µM | 49 µM |  | 87 µM | > 100 µM
